Measured values pooled from the literature.
Lines come from different studies, so protocols differ.

SMILES | target or system | test | system | conditions | measurement | value
O=C1O[C@H]([C@@H](O)CO)C(O)=C1O |  | ABTS scavenging |  |  | IC50 | 4.24 µg/mL
O=C1O[C@H]([C@@H](O)CO)C(O)=C1O |  | ABTS scavenging |  | 10 min, dark | IC50 | 16.4 µM
CS(=O)(=O)NCCC(=O)Nc1ccccc1/N=c1\cc(-c2ccc3nc(N)oc3c2)oc2ccccc12 | A549 | cell growth or viability, CCK-8 |  | 1 µM | inhibition | -5.4%
CCCCCCCCCCCCCCCCCCOc1ccccc1CC(=O)OCC[N+]1(C)CCCCC1 | NCI-H522 | cell growth or viability, SRB |  | 10 µM | inhibition | 66.7%
C[C@@H]1[C@H](O)[C@@H](C)/C=C/C=C/C=C/C=C/C=C/C=C/C=C/[C@H](O[C@@H]2O[C@H](C)[C@@H](O)[C@H](N)[C@@H]2O)C[C@@H]2O[C@](O)(C[C@@H](O)C[C@@H](O)[C@H](O)CC[C@@H](O)C[C@@H](O)CC(=O)O[C@H]1C)C[C@H](O)[C@H]2C(=O)O | Leishmania donovani | parasite growth, imaging | THP-1 | 20 nM, intracellular, amastigote | inhibition | 7%
O=C1O[C@H]([C@@H](O)CO)C(O)=C1O |  | ABTS scavenging, absorbance |  | dark | IC50 | 5.42 µg/mL
CCCCC[C@H](O)/C=C/[C@@H]1[C@@H](C/C=C\CCCC(=O)O)[C@@H](O)C[C@H]1O | Leishmania donovani | parasite growth, resazurin |  | 72 h, promastigote | IC50 | > 100 µM
CCOc1ccc(Nc2c3c(nc4ccccc24)CCC3)cc1 | Leishmania donovani | parasite growth | THP-1 | intracellular, amastigote | IC50 | 0.592 µM
COc1cccc(C2NCCc3cc(O)c(O)cc32)c1 (stereo not drawn) |  | ABTS scavenging |  | 10 min, dark | IC50 | 11.2 µM
O=C1O[C@H]([C@@H](O)CO)C(O)=C1O |  | ABTS scavenging, absorbance |  |  | IC50 | 62.8 µM
CCCCCCCCCC1NCCc2cc(O)c(O)cc21 (stereo not drawn) |  | ABTS scavenging |  | 10 min, dark | IC50 | 57.3 µM
CCCCCCCCCCCCCCCCOP(=O)([O-])OCC[N+](C)(C)C | Leishmania donovani | parasite growth | THP-1 | 40 µM, intracellular, amastigote | inhibition | 100%
COc1cccc(C2NCCc3cc(O)c(O)cc32)c1O (stereo not drawn) |  | ABTS scavenging |  | 10 min, dark | IC50 | 8.51 µM
COCCC(=O)Nc1ccccc1/N=c1\cc(-c2ccc3c(c2)OCO3)oc2ccccc12 | A549 | cell growth or viability, CCK-8 |  | 1 µM | inhibition | 4.66%
COc1cc(/C=C/C(=O)CC(=O)/C=C/c2ccc(O)c(OC)c2)ccc1O |  | ABTS scavenging |  | 20 min | IC50 | 165 µg/mL
NCCC(=O)Nc1cccc(/N=c2\cc(-c3ccc4c(c3)OCO4)oc3ccccc23)c1 | A549 | cell growth or viability, CCK-8 |  | 1 µM | inhibition | -1.71%
CCCCCCCCCCC1NCCc2cc(O)c(O)cc21 (stereo not drawn) |  | ABTS scavenging |  | 10 min, dark | IC50 | 69.9 µM
c1ccc(Oc2ccc(Nc3c4c(nc5ccccc35)CCC4)cc2)cc1 | Leishmania donovani | parasite growth, resazurin |  | promastigote | IC50 | 0.6 µM
